Hits are enriched below; roughly 1.3% of the tested compounds scored in any of these assays.
PAD4 inh: inhibitors of human PAD4; Q9UM07; recombinant PAD4, RCA probe fluorescence polarization; inhibition, % at 6.36 µM; hit rate 0.41% among 330,000;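 active means percent inhibition above a cutoff equal to the mean of all tested compounds plus 3 SD, cut at about 15% in these data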
Target sequence (Q9UM07 whole entry, looked up): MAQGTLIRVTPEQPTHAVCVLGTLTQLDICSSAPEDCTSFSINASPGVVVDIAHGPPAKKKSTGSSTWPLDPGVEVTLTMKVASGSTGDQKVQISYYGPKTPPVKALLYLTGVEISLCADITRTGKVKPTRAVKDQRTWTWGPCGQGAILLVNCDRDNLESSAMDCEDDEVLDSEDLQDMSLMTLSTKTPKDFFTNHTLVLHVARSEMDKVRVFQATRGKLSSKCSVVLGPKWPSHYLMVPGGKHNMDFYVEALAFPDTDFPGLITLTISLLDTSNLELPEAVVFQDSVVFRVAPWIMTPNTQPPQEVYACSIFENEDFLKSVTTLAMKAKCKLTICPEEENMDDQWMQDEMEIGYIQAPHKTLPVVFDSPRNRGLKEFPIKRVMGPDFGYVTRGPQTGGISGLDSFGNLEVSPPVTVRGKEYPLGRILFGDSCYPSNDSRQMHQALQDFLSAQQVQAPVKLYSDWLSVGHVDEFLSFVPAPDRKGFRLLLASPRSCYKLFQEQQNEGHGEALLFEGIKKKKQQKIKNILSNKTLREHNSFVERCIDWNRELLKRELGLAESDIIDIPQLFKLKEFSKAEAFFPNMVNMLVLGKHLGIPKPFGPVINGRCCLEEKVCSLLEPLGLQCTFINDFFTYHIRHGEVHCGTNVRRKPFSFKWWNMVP
RBBP9 inhibitor: blocks human serine hydrolase RBBP9. O75884. recombinant RBBP9, FP-Rh probe fluorescence polarization. inhibition, % at 7.94 µM. hit rate 0.2% among 220,000. AID 1515;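 active means inhibition above the campaign mean of all tested compounds plus 3 SD, cut at about 14% in these data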
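Assay system: recombinant human RBBP9; Reagent: Serine-hydrolase probe FP-Rh, 375 nM pre-mixing; Doses: 7.94 µM single dose, 0.794% DMSO; Incubation: 30 min then 45 min, 25 °C; Detection: fluorescence polarization (mP), excitation 525 nm, emission 598 nm; Evaluation: percent inhibition from mP, scaled between DMSO and no-protein wells.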
Fam108B inh: blocks mouse Fam108B hydrolase in RBBP9 counter-screen | recombinant Fam108B, FP-Rh probe fluorescence polarization | inhibition, % at 9.51 µM | hit rate 0.33% among 300,000 | AID 1947;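 active means inhibition above the screen mean inhibition plus 3 SD, computed separately per campaign, cut at about 18% in these data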;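 further: inhibitors lower polarization as less probe binds the enzyme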
LYPLA2 inh: blocks human lysophospholipase 2, a PME1 counter-screen; hit rate 0.38% among 320,000; O95372; recombinant LYPLA2, FP-Rh probe fluorescence polarization; inhibition, % at 5.9 µM;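 active means inhibition above the screen-wide mean plus 3 SD, limit set per campaign, cut at about 26% in these data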
LYPLA1 counter: blocks human lysophospholipase 1, a PME1 counter-screen | inhibition, % at 5.9 µM | hit rate 0.16% among 320,000 | recombinant LYPLA1, FP-Rh probe fluorescence polarization | O75608;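 active means inhibition above the mean of all tested compounds plus 3 SD, set per campaign, cut at about 14% in these data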;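 further: inhibitors block serine hydrolase probe labeling of LYPLA1 so polarization falls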
PME-1 primary: blocks human protein phosphatase methylesterase 1 | Q9Y570 | recombinant PME-1, FP-Rh probe fluorescence polarization | inhibition, % at 5.9 µM | hit rate 0.53% among 320,000 | AID 2130;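 active means inhibition above the campaign mean of all compounds plus 3 SD, cut at about 26% in these data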;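 further: competitive labeling of PME-1 active site by serine hydrolase directed probe; inhibitors block probe labeling so polarization falls and inhibition rises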
LYPLA2 conf: LYPLA2 (human) inhibition, confirmation counter-screen | AID 2232 | shares compounds with LYPLA2 inh | inhibition, % at 5.9 µM | hit rate 72% among 1,100 | recombinant LYPLA2, FP-Rh probe fluorescence polarization;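 active means mean inhibition across replicates above the hit cutoff set in the primary screen, cut at about 26% in these data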;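 further: blocked labeling of the enzyme by serine hydrolase FP-Rh probe lowers polarization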
LYPLA2 ABPP: inhibitors of human LYPLA2; hit rate 30% among 150; inhibition, % at 20 µM; rhLYPLA2 in mouse brain proteome, gel ABPP FP-Rh; shares compounds with LYPLA2 inh;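 active means inhibition of LYPLA2 enzyme probe labeling above about 50%, limit read from the data; inactive means inhibition below that limit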;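 further: loss of FP-Rh probe labeling of the LYPLA2 gel band measured as band density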
PAD4 confirm: PAD4 (human) inhibition, confirmed. recombinant PAD4, RCA probe fluorescence polarization. shares compounds with PAD4 inh. hit rate 28% among 1,200. inhibition, % at 6.36 µM;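 active means mean inhibition across replicates above the hit cutoff set by the earlier primary screen, cut at about 15% in these data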;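 further: inhibitors block active-site labeling by the probe so polarization falls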
Numbers stand for hits; i = inactive; nt = no result shown.

SMILES	PAD4 inh	RBBP9 inhibitor	Fam108B inh	LYPLA2 inh	LYPLA1 counter	PME-1 primary	PAD4 confirm	others
CC1=NN(c2ccccc2)C(=O)C1/C=C1\C(=O)NC(=O)N(c2ccc(C)c(C)c2)C1=O (stereo unspecified)	i	i	i	i	i	i	nt
CCCCn1c(O)c(C(C)=NCCCn2ccnc2)c(=O)[nH]c1=O	27	i	i	i	i	i	16
O=c1[nH]c(=S)n(-c2ccccc2F)c(O)c1C=Nc1ccc(N2CCOCC2)cc1	17	i	i	i	i	i	i
CCCCn1c(NS(=O)(=O)c2ccccc2)c(C(=O)OCC)c2nc3ccccc3nc21	63	i	i	i	i	i	i
Nc1c(C(=O)OCc2ccccc2)c2nc3ccccc3nc2n1Cc1cccs1	25	i	i	i	i	i	i
CCCN1CCc2cc(O)cc3c2[C@H]1Cc1ccc(O)c(O)c1-3	18	nt	i	i	i	i	i
CN1CCc2cc(O)cc3c2[C@H]1Cc1ccc(O)c(O)c1-3	i	nt	i	i	i	i	nt
CC1CCCC(C)N1/N=C/c1c[nH]c2ccc(Br)cc12 (stereo unspecified)	i	i	i	i	i	i	nt
COc1ccc(C2(C#N)CCN(C)CC2)cc1	i	i	i	i	i	i	nt
CC(C)n1c(=O)c(C=Nc2cccc([N+](=O)[O-])c2)c(O)n(CCc2ccccc2)c1=O	i	i	i	i	i	i	nt
N#CC1(c2ccccc2)CCN(C2CC(=O)N(c3ccc(F)cc3)C2=O)CC1 (stereo unspecified)	18	i	i	i	i	i	i
CCCN(CCC)C(=O)Cc1c(-c2ccc(Cl)cc2)nc2c(Cl)cc(Cl)cn12	i	nt	i	i	i	i	nt
C=CCn1c(O)c(C(CC)=Nc2ccc(N(C)C)cc2)c(=O)[nH]c1=O	30	i	i	i	i	i	i
CCOc1ccc(CC2(CCc3ccncc3)C(=O)NC(=O)NC2=O)cc1	i	i	i	i	i	i	nt
CC1=NN(c2ccccc2)C(=O)C1/C=C1\C(=O)NC(=O)N(c2cc(C)cc(C)c2)C1=O (stereo unspecified)	26	i	i	i	i	i	i
CN1CCc2cc3c(c4c2C1Cc1ccccc1-4)OCO3 (stereo unspecified)	58	nt	i	i	i	i	i
C=C(COC(=O)CCC(=O)O)CC1CC(O)[C@]2(C)OC3CC4OC5C[C@]6(C)O[C@]7(C)CCC8OC9C[C@]%10(C)OC%11C(C)=CC(=O)OC%11CC%10OC9C[C@@H](C)C8OC7CC6O[C@]5(C)C/C=C\C4OC3CC2O1 (stereo partly specified)	i	nt	nt	nt	nt	nt	nt
CN(C)C(=O)Oc1cccc2c(OC(=O)N(C)C)cccc12	24	i	i	i	i	i	i
Cc1ccc(-c2nc3ccc(C)cn3c2CC(=O)N(C)C)cc1	17	nt	i	i	i	i	i
NCCNc1ccc([N+](=O)[O-])c2cccnc12	i	i	i	i	i	i	nt
Cc1[nH]n(-c2ccccc2)c(=O)c1C(c1ccc([N+](=O)[O-])cc1)c1c(C)[nH]n(-c2ccccc2)c1=O	66	i	i	i	i	i	i
CCCCn1c(O)c(C(CC)=NCCCn2ccnc2)c(=O)[nH]c1=O	i	i	i	i	i	i	nt
CC(=O)Nc1ccccc1OC(=O)N(C)C	i	i	i	i	i	i	nt
COc1cc2c(cc1O)C[C@H]1c3c(cc(O)c(OC)c3-2)CCN1C	i	nt	i	i	i	i	nt
CCN(CC)C(=O)c1ccc(NC(=S)NC(=O)CCc2ccccc2)cc1	i	nt	i	30	i	i	nt	LYPLA2 conf=i
SMILES	PAD4 inh	RBBP9 inhibitor	Fam108B inh	LYPLA2 inh	LYPLA1 counter	PME-1 primary	PAD4 confirm	others
CC1CC(NC(=O)C2C3CCC(O3)C2C(=O)O)CC(C)(C)C1 (stereo unspecified)	i	i	i	i	i	i	nt
O=[N+]([O-])c1ccc(NCc2ccc(Cl)cc2)c2ccncc12	i	nt	i	33	i	i	nt	LYPLA2 conf=52;LYPLA2 ABPP=i
C=CCn1c(O)c(C=Nc2ccc(N(CC)CC)cc2)c(=O)[nH]c1=O	28	i	i	i	i	i	i
CN(CC1COc2ccccc2O1)c1nc(-c2cccnc2)nc2ccccc12 (stereo unspecified)	i	i	i	i	i	i	nt
CCCCS(=O)(=O)N1CCN(C(=N)N[N+](=O)[O-])CC1	i	i	i	i	i	i	nt
CCN(CC)C(=O)c1ccc(NC(=O)CCCSc2ccccc2)cc1	i	i	i	i	i	i	nt
C[N+]1(C)C2CCC1CC(OC(=O)c1ccccc1)C2 (stereo unspecified)	i	i	i	26	i	i	nt	LYPLA2 conf=i
